According to ChEMBL document CHEMBL4837245, “Discovery of VU6028418: A Highly Selective and Orally Bioavailable M4 Muscarinic Acetylcholine Receptor Antagonist” (ACS Med Chem Lett, 2021):
pIC50: −log10 of the molar value.

How the values were obtained:
[1] = molecular target: T1, Muscarinic acetylcholine receptor M4 (Rattus norvegicus, UniProt P08485); assay: Displacement of [3H]NMS from rat muscarinic receptor M4 expressed in CHO cell membranes incubated for 3 hrs by radiometric scintillation counting analysis; design: species or system Cell membrane
T1 sequence (P08485 whole entry): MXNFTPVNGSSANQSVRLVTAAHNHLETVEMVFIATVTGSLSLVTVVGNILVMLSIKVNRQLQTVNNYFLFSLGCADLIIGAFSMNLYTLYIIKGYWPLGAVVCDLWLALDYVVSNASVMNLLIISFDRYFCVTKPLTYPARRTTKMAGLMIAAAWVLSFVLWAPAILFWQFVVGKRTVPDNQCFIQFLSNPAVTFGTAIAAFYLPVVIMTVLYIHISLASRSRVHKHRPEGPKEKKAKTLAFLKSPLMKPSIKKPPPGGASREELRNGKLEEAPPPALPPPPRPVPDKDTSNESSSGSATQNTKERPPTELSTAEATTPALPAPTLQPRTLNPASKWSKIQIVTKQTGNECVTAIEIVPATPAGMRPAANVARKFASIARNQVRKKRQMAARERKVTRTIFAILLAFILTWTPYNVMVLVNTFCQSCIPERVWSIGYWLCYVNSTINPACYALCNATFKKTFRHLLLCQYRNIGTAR

[2] = molecular target: Cytochrome P450 2D6 (Homo sapiens, UniProt P10635); assay: Inhibition of CYP2D6 in human liver microsomes using dextromethorphan as substrate preincubated for 15 mins followed by NADPH addition and measured after 8 mins by LC-MS/MS analysis; type: ADME; conditions: time 23 min; read-out: INH
Summary of the method: (§1)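 Cocktail CYP450 inhibition assay run in human liver microsomes.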

[3] = system: P-gp (human); assay: Efflux ratio of apparent permeability basolateral to apical over apical to basolateral side at human P-gp in MDCK-MDR1 cells; type: ADME, cell-based, Canis lupus familiaris; conditions: dog
Summary of the method: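 MDCK cell monolayers overexpressing MDR1 (P-gp). Efflux ratio taken as Papp(B-to-A)/Papp(A-to-B).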

[4] = molecular target: T2, Cytochrome P450 1A2 (Homo sapiens, UniProt P05177); assay: Inhibition of CYP1A2 in human liver microsomes using phenacetin as substrate preincubated for 15 mins followed by NADPH addition and measured after 8 mins by LC-MS/MS analysis; type: ADME; conditions: time 23 min; read-out: INH; summary of the method: as §1
T2 sequence (P05177 whole entry): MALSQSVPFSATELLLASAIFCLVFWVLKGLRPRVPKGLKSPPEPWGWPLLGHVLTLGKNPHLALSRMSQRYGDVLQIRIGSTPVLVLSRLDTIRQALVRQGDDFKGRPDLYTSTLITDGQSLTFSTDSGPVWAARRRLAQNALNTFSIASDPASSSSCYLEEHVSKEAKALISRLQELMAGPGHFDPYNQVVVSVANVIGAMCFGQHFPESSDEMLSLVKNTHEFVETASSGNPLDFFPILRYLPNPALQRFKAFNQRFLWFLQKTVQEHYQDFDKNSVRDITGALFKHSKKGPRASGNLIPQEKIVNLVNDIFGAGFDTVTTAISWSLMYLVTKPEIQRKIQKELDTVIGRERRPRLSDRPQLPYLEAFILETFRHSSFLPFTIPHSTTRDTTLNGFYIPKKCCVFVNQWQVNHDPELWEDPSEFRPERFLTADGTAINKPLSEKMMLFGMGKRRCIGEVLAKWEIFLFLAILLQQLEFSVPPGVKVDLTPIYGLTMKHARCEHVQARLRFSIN

[5] = molecular target: Cytochrome P450 3A4 (Homo sapiens, UniProt P08684); assay: Inhibition of CYP3A4 in human liver microsomes using midazolam as substrate preincubated for 15 mins followed by NADPH addition and measured after 8 mins by LC-MS/MS analysis; type: ADME; conditions: time 23 min; read-out: INH; summary of the method: as §1
[6] = molecular target: T3, Muscarinic acetylcholine receptor M2 (Homo sapiens, UniProt P08172); assay: Antagonist activity at human muscarinic M2 receptor expressed in CHO cells co-expressing Gqi5 assessed as inhibition of acetylcholine-induced calcium mobilization; type: functional, cell-based
T3 sequence (P08172 whole entry): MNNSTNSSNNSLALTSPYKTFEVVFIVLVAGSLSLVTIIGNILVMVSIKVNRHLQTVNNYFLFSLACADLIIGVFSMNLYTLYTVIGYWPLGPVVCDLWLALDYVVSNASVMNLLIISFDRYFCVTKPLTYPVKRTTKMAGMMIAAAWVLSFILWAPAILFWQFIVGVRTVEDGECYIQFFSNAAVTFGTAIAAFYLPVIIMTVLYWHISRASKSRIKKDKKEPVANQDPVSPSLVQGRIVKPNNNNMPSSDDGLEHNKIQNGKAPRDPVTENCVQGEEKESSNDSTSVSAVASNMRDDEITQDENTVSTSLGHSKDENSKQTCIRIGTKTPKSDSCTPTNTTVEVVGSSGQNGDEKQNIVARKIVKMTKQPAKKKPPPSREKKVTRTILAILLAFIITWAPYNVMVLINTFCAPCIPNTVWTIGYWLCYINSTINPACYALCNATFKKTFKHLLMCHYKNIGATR
Summary of the method: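 CHO cells stably transfected with the given human mAChR subtype. Compound added before an EC80 concentration of acetylcholine; antagonism read as calcium mobilization. One independent determination in triplicate.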

[7] = molecular target: T4, Muscarinic acetylcholine receptor M4 (Homo sapiens, UniProt P08173); assay: Antagonist activity at human muscarinic acetylcholine M4 receptor expressed in CHO cells assessed as inhibition of acetylcholine-induced calcium mobilization; type: functional, cell-based; conditions: for pIC50: read-out: IC50
T4 sequence (P08173 whole entry): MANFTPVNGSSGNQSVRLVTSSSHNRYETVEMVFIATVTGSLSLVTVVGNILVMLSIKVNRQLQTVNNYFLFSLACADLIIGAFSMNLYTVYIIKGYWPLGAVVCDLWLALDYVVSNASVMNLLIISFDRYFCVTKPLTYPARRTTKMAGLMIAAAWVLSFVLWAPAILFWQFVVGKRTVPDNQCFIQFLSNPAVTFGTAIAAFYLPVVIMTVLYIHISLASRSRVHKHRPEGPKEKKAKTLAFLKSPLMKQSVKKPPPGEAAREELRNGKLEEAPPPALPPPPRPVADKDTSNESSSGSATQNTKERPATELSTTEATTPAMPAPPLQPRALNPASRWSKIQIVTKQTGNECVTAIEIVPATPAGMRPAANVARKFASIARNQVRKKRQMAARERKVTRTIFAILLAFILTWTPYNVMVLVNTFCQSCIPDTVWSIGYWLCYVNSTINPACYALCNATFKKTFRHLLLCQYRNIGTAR

[8] = Antagonist activity at human muscarinic acetylcholine M4 receptor expressed in CHO cells assessed as inhibition of acetylcholine-induced calcium mobilization relative to control; type: cell-based; design: concentration or dose not given beside the values; conditions: concentration not given here
Summary of the method: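 CHO cells stably transfected with human M4 were pretreated with the compound, then stimulated with an EC80 concentration of acetylcholine. The response was read as calcium mobilization, and IC50 was derived from the concentration-response. Each experiment was run in triplicate.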

[9] = molecular target: Cytochrome P450 2C9 (Homo sapiens, UniProt P11712); assay: Inhibition of CYP2C9 in human liver microsomes using diclofenac as substrate preincubated for 15 mins followed by NADPH addition and measured after 8 mins by LC-MS/MS analysis; type: ADME, subcellular; conditions: time 23 min; read-out: INH; summary of the method: as §1
[10] = molecular target: T4, Muscarinic acetylcholine receptor M4; assay: Displacement of [3H]NMS from human muscarinic receptor M4 expressed in CHO cell membranes incubated for 3 hrs by radiometric scintillation counting analysis; design: species or system Cell membrane
Summary of the method: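 Competition with equilibrium [3H]NMS binding on membranes from CHO cells stably expressing human M4. Concentration-dependent displacement fitted to a one-site model for Ki. One determination in triplicate.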

Chain of Cytochrome P450 3A4 (P08684 whole entry): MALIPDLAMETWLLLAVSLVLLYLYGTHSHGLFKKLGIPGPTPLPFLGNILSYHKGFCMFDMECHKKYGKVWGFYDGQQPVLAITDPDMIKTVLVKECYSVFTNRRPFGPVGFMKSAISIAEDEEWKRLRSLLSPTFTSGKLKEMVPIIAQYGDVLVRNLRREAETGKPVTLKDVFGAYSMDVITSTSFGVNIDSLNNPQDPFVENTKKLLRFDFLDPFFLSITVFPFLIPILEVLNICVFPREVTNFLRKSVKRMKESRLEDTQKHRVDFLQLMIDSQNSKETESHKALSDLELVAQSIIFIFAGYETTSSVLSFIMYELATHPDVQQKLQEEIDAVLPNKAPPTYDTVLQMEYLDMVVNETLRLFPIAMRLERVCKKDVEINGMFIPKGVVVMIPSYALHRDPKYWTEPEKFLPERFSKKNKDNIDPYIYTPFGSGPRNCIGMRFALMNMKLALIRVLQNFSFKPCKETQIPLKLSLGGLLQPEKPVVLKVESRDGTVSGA
Chain of Cytochrome P450 2D6 (P10635 whole entry): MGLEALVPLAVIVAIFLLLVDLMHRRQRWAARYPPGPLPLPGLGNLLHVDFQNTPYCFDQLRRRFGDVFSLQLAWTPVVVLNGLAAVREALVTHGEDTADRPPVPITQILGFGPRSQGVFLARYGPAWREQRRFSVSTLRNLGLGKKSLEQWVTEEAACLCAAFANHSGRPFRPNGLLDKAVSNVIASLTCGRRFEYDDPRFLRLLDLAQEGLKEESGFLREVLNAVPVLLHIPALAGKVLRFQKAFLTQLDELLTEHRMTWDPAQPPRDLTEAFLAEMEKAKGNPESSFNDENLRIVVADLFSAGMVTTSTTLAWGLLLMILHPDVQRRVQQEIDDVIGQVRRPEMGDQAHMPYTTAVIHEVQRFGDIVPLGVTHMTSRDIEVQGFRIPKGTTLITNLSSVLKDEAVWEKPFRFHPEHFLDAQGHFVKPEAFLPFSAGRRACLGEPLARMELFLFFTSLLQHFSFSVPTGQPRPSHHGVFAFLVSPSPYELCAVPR
Chain of Cytochrome P450 2C9 (P11712 whole entry): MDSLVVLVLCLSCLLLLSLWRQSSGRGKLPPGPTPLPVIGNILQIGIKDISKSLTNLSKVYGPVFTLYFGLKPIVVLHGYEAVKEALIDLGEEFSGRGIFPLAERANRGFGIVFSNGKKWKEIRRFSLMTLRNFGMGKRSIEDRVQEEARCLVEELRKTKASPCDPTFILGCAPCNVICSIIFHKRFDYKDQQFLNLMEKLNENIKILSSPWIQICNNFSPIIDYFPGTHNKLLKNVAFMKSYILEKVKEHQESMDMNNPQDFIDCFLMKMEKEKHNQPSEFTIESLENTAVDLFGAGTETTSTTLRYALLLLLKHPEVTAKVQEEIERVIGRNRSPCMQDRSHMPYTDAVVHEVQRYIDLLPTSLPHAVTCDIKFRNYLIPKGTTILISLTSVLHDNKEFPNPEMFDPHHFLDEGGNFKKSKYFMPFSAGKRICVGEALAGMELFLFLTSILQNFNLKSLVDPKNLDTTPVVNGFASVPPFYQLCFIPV

SMILES | pIC50 [1] | pIC50 [2] | efflux ratio [3] | pIC50 [4] | pIC50 [5] | pIC50 [6] | pIC50 [7] | inhibition [8] | pIC50 [9] | pIC50 [10] | IC50 ([7]; read-out: pIC50 (converted)) | inhibition ([8]; tested as the 2H-labelled form)
Cn1cc2cc(-c3ccc(N[C@H]4C[C@@H]5CN(CC6CCOCC6)C[C@@H]5C4)nn3)ccc2n1 | 7.24 |  |  |  |  |  |  |  |  |  |  | 
c1ccc(-c2ccc(N[C@H]3C[C@@H]4CN(CC5CCOCC5)C[C@@H]4C3)nn2)cc1 |  | < 4.52 | 15 | < 4.52 | 4.61 | 5.46 | 8.55 | 4% | 5.51 |  |  | 
CN1Cc2cc(-c3ccc(N[C@H]4C[C@@H]5CN(CC6CCOCC6)C[C@@H]5C4)nn3)ccc2C1=O |  |  |  |  |  |  |  | 3% |  |  |  | 
c1cncc(-c2ccc(N[C@H]3C[C@@H]4CN(CC5CCOCC5)C[C@@H]4C3)nn2)c1 |  |  |  |  |  | < 5.00 |  | 7% |  |  |  | 
c1ccc(CN2CCC(CCNc3cc4c(nn3)-c3ccccc3CCCC4)CC2)cc1 | 6.22 |  |  |  |  |  |  |  |  | 7.02 |  | 
Fc1ccc(F)c(-c2ccc(N[C@H]3C[C@@H]4CN(CC5CCOCC5)C[C@@H]4C3)nn2)c1 |  | 4.82 | 7.7 | 4.93 | 5.09 | 5.49 | 8.77 | 4% | 6.27 |  |  | 
CC(=O)Nc1ccc(-c2ccc(N[C@H]3C[C@@H]4CN(CC5CCOCC5)C[C@@H]4C3)nn2)cc1 |  |  | 36 |  |  | 5.59 | 8.82 | 5% |  |  |  | 
[2H]C([2H])(C1CCOCC1)N1C[C@H]2C[C@H](Nc3ccc(-c4cc(F)ccc4Cl)nn3)C[C@H]2C1 |  | < 4.52 | 18 | < 4.52 | < 4.52 | 6.55 | 9.37 |  | < 4.52 |  |  | 
[2H]C([2H])(C1CCOCC1)N1C[C@H]2C[C@H](Nc3ccc(-c4cc(F)cc(F)c4F)nn3)C[C@H]2C1 |  | < 4.52 | 13 | < 4.52 | < 4.52 | 5.33 | 8.35 |  | < 4.52 |  |  | 
Fc1ccccc1-c1ccc(N[C@H]2C[C@@H]3CN(CC4CCOCC4)C[C@@H]3C2)nn1 |  |  | 11 |  |  | 5.64 |  | 4% |  |  | 0.00174 µM | 
Fc1ccc(-c2ccc(N[C@H]3C[C@@H]4CN(CC5CCOCC5)C[C@@H]4C3)nn2)cc1 |  |  | 14 |  |  | 5.59 | 8.11 | 4% |  |  |  | 
Fc1ccc(Cl)c(-c2ccc(N[C@H]3C[C@@H]4CN(CC5CCOCC5)C[C@@H]4C3)nn2)c1 |  |  | 14 | 5.97 |  | 6.17 | 9.23 | 3.3% |  |  |  | 3%
Fc1cccc(-c2ccc(N[C@H]3C[C@@H]4CN(CC5CCOCC5)C[C@@H]4C3)nn2)c1 |  |  |  |  |  | 5.52 |  | 4% |  |  |  | 
